According to ChEMBL document CHEMBL4028805, “Phenylthiazole Antibacterial Agents Targeting Cell Wall Synthesis Exhibit Potent Activity in Vitro and in Vivo against Vancomycin-Resistant Enterococci” (J Med Chem, 2017):
Converted amounts (≈) assume the structure as drawn. The source made the active and inactive calls. No cut-off for these calls is given here.

What was measured:
[1] = tested on: Enterobacter cloacae; experiment: Antibacterial activity against Enterobacter cloacae BAA-1154 after 18 to 22 hrs in absence of colistin by broth microdilution method; type: functional
[2] = tested on: HRT-18 cell line; experiment: Cytotoxicity against human HRT18 cells assessed as reduction in cell viability at 20 ug/ml after 24 hrs by MTS assay; type: cell-based; details: hrt-18, 24 h
Method in brief: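 HRT-18 cells maintained in RPMI-1640 with 10% fetal horse serum at 37 °C, 5% CO2. Exposed to 5, 10, 20 or 40 μg/mL for 2 or 24 h, then MTS added and absorbance read at 490 nm. Viability expressed relative to untreated cells, n ≥ 3, one-way ANOVA with Dunnett's test.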

[3] = tested on: Escherichia coli; experiment: Antibacterial activity against tolC deficient Escherichia coli assessed as formation of misshapen cells at 25 ug/ml after 2 hrs in presence of sucrose by FM4-64/DAPI/SYTOX Green staining-based deconvolution microscopic analysis; type: functional
[4] = tested on: Bacillus subtilis; experiment: Antibacterial activity against Bacillus subtilis assessed as cell lysis at 5 times MIC after 30 mins by sytox green staining-based deconvolution microscopic analysis; type: functional
Method in brief: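 B. subtilis grown in LB at 37 °C to OD600 ~0.2 and treated, with or without MSM for osmotic stabilization, for 30 min or 2 h. Stained with FM 4-64 (1 μg/mL), DAPI (1 μg/mL) and SYTOX Green (1 μg/mL) to score permeability. Examined by deconvolution and phase-contrast microscopy.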

[5] = tested on: Bacillus subtilis; experiment: Antibacterial activity against Bacillus subtilis assessed as misshapen cells at 5 times MIC after 2 hrs in presence of methylsulfonyl methane by phase contrast microscopic analysis; type: functional
Method in brief: (§1)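 B. subtilis grown in LB at 37 °C to OD600 ~0.2, then treated at 5 × MIC with MSM for osmotic stabilisation. At 2 h, stained with FM 4-64 (1 μg/mL), DAPI (1 μg/mL) and SYTOX Green (1 μg/mL). Imaged by deconvolution fluorescence and phase contrast microscopy.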

[6] = tested on: Bacillus subtilis; experiment: Antibacterial activity against Bacillus subtilis assessed as bending of cells at 5 times MIC after 2 hrs in presence of methylsulfonyl methane by phase contrast microscopic analysis; type: functional; method in brief: as §1
[7] = target: T1, Farnesyl pyrophosphate synthase (Homo sapiens, UniProt P14324); experiment: Inhibition of human FPPS
T1 sequence (P14324 whole entry): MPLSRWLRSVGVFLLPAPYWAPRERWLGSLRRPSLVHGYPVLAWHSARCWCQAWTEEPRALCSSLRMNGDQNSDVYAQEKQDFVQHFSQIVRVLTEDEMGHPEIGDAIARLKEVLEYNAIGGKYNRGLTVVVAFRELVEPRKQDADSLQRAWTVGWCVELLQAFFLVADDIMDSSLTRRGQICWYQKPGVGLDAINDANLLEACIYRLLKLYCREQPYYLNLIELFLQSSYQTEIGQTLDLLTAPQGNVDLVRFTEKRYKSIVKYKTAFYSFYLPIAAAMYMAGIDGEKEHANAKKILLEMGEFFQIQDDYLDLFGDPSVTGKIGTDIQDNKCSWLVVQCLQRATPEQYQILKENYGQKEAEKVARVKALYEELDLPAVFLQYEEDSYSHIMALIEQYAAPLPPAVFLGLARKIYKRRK

[8] = Induction of proton motive force collapse in Escherichia coli inverted membrane vesicle in presence of succinate/O2-driven PMF generation system by ACMA-based fluorescence assay; type: functional, cell membranes
Method in brief: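 E. coli inverted membrane vesicles (0.1 mg/mL membrane protein) with 2 μM ACMA and 0.5 mM ATP or succinate, in 10 mM HEPES-KOH, 5 mM MgSO4, 100 mM KCl, pH 7.5. Proton gradient followed by ACMA fluorescence (ex 410/em 480 nm). EC50 taken from dose-response curves. CCCP used as reference uncoupler.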

[9] = tested on: Enterococcus faecium; experiment: Potentiation of vancomycin-induced antibacterial activity against Enterococcus faecium HM-968 assessed as fold reduction in vancomycin MIC preincubated for 30 mins followed by vancomycin addition measured after 18 to 21 hrs; type: functional
Method in brief: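 VRE suspensions at 5×10^5 CFU/mL preincubated with compound at ½ × MIC for 30 min at room temperature. […] Fold reduction calculated as vancomycin MIC alone over MIC in combination.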

CCCCc1ccc(-c2nc(C)c(/C(C)=N/NC(=N)N)s2)cc1
MIC [1]: 64 µg/mL (≈ 194 µM) | Activity [2]: Non-Toxic | Activity [3]: Active | Activity [4]: 95% | Activity [5]: Active | Activity [6]: Active | inhibition (INH) [7]: Not Active | EC50 [8]: 25 µM | Activity [9]: inactive
